Laboratory results as given in ChEMBL document CHEMBL3352189 (J Med Chem, 2014).

How the values were obtained:
[1] = test system: Venezuelan equine encephalitis virus; experiment: Antiviral activity against Venezuelan equine encephalitis virus TC83 infected in Vero 76 cells assessed as reduction in virus-induced cytopathic effect after 2 days by Celltiter-Glo reagent based assay; format: functional, organism-based; settings: TC83, Vero 76, 48 h
[2] = Selectivity index, ratio of CC50 for african green monkey Vero 76 cells to EC50 for Venezuelan equine encephalitis virus TC83; format: toxicity, cell-based; settings: read-out: Ratio CC50/EC50
[3] = Cytotoxicity against african green monkey Vero 76 cells after 3 days by Celltiter-Glo reagent based assay; format: cell-based; settings: chlorocebus sabaeus, vero 76, 72 h
Summary of the method: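 Vero 76 cells were seeded overnight at 12 000/well and given an 8-point 2-fold compound series (20 mM DMSO stock) in EMEM/10% FBS with no virus. Viability was read by CellTiter-Glo after 3 days relative to untreated cells. Run in duplicate; CC50 from a four-parameter logistic or sigmoidal fit.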

Compound | EC50 [1] | selectivity ratio [2] | CC50 [3]
CN1CCN(C)/C(=N/c2cc(F)c(F)cc2C(=O)Nc2ccccc2)C1 | 4.4 µM | > 11.4 | > 50 µM
O=c1c2cc([N+](=O)[O-])ccc2nc(CN2CCCCC2)n1-c1ccccc1F | 4.7 µM | > 10.6 | > 50 µM
CCN1CCN(Cc2nc3ccccc3c(=O)n2-c2ccccc2F)CC1 | > 25 µM |  | > 50 µM
CCN1CCN(Cc2nc3ccc(S(=O)(=O)O)cc3c(=O)n2-c2ccccc2)CC1 | > 25 µM |  | > 50 µM
CCN1CCN(Cc2nc3ccc(C(=O)N(C)C)cc3c(=O)n2-c2ccccc2)CC1 | > 25 µM |  | > 50 µM
CN1CCN(C)/C(=N/c2ccc([N+](=O)[O-])cc2C(=O)Nc2cccc(F)c2)C1 | 0.1 µM | > 500 | > 50 µM
CN1CCN(C)/C(=N/c2ccc(C(F)(F)F)cc2C(=O)Nc2ccccc2)C1 | 22.3 µM | > 2.2 | > 50 µM
CCN1CCN(Cc2nc3ccc(C(F)(F)F)cc3c(=O)n2-c2ccccc2F)CC1 | > 25 µM |  | > 50 µM
COc1ccccc1-n1c(CN2CCNCC2)nc2ccc([N+](=O)[O-])cc2c1=O | > 25 µM |  | > 50 µM
CN1CCN(C)/C(=N/c2cc(F)c(C#N)cc2C(=O)Nc2ccccc2)C1 | 0.4 µM | > 125 | > 50 µM
CCN1CCN(Cc2nc3ccc(C#N)cc3c(=O)n2-c2ccccc2)CC1 | 1.1 µM | > 45.5 | > 50 µM
CNCCCN(C)Cc1nc2ccc([N+](=O)[O-])cc2c(=O)n1-c1ccccc1 | 0.6 µM | > 83.3 | > 50 µM
CN1CCN(C)/C(=N/c2ccccc2C(=O)Nc2ccccc2)C1 | > 25 µM |  | > 50 µM
CCN1CCN(Cc2nc3ccc(-c4nnn[nH]4)cc3c(=O)n2-c2ccccc2)CC1 | > 25 µM |  | > 50 µM
CN1CCN(C)/C(=N/c2ccc(C#N)cc2C(=O)Nc2cccc(F)c2)C1 | 0.8 µM | > 62.5 | > 50 µM
O=c1c2cc([N+](=O)[O-])ccc2nc(CN2CCOCC2)n1-c1ccccc1F | 8.7 µM | > 5.7 | > 50 µM
CN(C)c1ccc(-n2c(CN3CCNCC3)nc3ccc([N+](=O)[O-])cc3c2=O)cc1 | > 25 µM |  | > 50 µM
CN1CCN(C)/C(=N/c2ccc([N+](=O)[O-])cc2C(=O)NCc2ccccc2)C1 | 3.7 µM | > 13.5 | > 50 µM
CN1CCN(C)/C(=N/c2ccc(F)cc2C(=O)Nc2ccccc2)C1 | 6.4 µM | > 7.8 | > 50 µM
O=c1c2cc([N+](=O)[O-])ccc2nc(CN2CCNCC2)n1-c1ccccc1 | 0.2 µM | > 250 | > 50 µM
CN1CCN(C)/C(=N/c2cc(Cl)c(C#N)cc2C(=O)Nc2ccccc2)C1 | 0.1 µM | > 500 | > 50 µM
CCN1CCN(Cc2nc3ccc([N+](=O)[O-])cc3c(=O)n2-c2cccc(F)c2)CC1 | 0.4 µM | > 125 | > 50 µM
COc1cccc(NC(=O)c2cc([N+](=O)[O-])ccc2/N=C2\CN(C)CCN2C)c1 | 8.1 µM | > 6.2 | > 50 µM
CN(C)c1cccc(-n2c(CN3CCNCC3)nc3ccc([N+](=O)[O-])cc3c2=O)c1 | > 25 µM |  | > 50 µM
CC(C)N1CCN(Cc2nc3ccc([N+](=O)[O-])cc3c(=O)n2-c2ccccc2F)CC1 | 4.4 µM | > 11.4 | > 50 µM
CN1CCN(C)/C(=N/c2ccc([N+](=O)[O-])cc2C(=O)Nc2ccsc2)C1 | 0.5 µM | 100 | > 50 µM

Compound | EC50 [1] | selectivity ratio [2] | CC50 [3]
COc1cccc(-n2c(CN3CCNCC3)nc3ccc([N+](=O)[O-])cc3c2=O)c1 | 5.1 µM | > 9.8 | > 50 µM
CN1CCN(C)/C(=N/c2ccc(C#N)cc2C(=O)Nc2ccccc2)C1 | 0.4 µM | > 125 | > 50 µM
CCN1CCN(Cc2nc3ccc([N+](=O)[O-])cc3c(=O)n2-c2ccccc2)CC1 | 0.3 µM | > 167 | > 50 µM
COc1ccc(-n2c(CN3CCNCC3)nc3ccc([N+](=O)[O-])cc3c2=O)cc1 | 0.2 µM | > 250 | > 50 µM
O=c1c2cc([N+](=O)[O-])ccc2nc(C2CCNCC2)n1-c1ccccc1 | 3.6 µM | > 13.9 | > 50 µM
CN1CCN(C)/C(=N/c2cc(F)ccc2C(=O)Nc2ccccc2)C1 | > 25 µM |  | > 50 µM
CC(C)NC(=O)c1cc([N+](=O)[O-])ccc1/N=C1\CN(C)CCN1C | > 25 µM |  | > 50 µM
O=c1c2cc([N+](=O)[O-])ccc2nc(CN2CCN(c3ccccc3)CC2)n1-c1ccccc1F | > 25 µM |  | > 50 µM
CN1CCN(C)/C(=N/c2ccc([N+](=O)[O-])cc2C(=O)Nc2ccccc2F)C1 | 0.2 µM | > 250 | > 50 µM
CN1CCN(Cc2nc3ccc([N+](=O)[O-])cc3c(=O)n2-c2ccccc2F)CC1 | 0.8 µM | > 62.5 | > 50 µM
CCN1CCN(Cc2nc3ccc(-c4cccnc4)cc3c(=O)n2-c2ccccc2)CC1 | > 25 µM |  | > 50 µM
O=c1c2cc([N+](=O)[O-])ccc2nc(CN2CCCNC2)n1-c1ccccc1 | 1.1 µM | > 45.5 | > 50 µM
O=c1c2cc([N+](=O)[O-])ccc2nc(CN2CCNCC2)n1-c1ccccc1F | 0.2 µM | > 250 | > 50 µM
CCN1CCN(C)C/C1=N\c1ccc([N+](=O)[O-])cc1C(=O)Nc1ccccc1 | 0.05 µM | > 1000 | > 50 µM
O=C1CN(Cc2nc3ccc([N+](=O)[O-])cc3c(=O)n2-c2ccccc2F)CCN1 | > 25 µM |  | > 50 µM
COc1ccccc1NC(=O)c1cc([N+](=O)[O-])ccc1/N=C1\CN(C)CCN1C | 33.7 µM | > 1.5 | > 50 µM
CCN1CCN(Cc2nc3ccc([N+](=O)[O-])cc3c(=O)n2C)CC1 | > 25 µM |  | > 50 µM
CCN1CCN(c2nc3ccc([N+](=O)[O-])cc3c(=O)n2-c2ccccc2)CC1 | > 25 µM |  | > 50 µM
CCN1CCN(Cc2nc3ccc(C(N)=O)cc3c(=O)n2-c2ccccc2)CC1 | > 25 µM |  | > 50 µM
CN1CCN(C)/C(=N/c2cc([N+](=O)[O-])ccc2C(=O)Nc2ccccc2)C1 | 8.4 µM | > 6 | > 50 µM
CCN1CCN(Cc2nc3ccc([N+](=O)[O-])cc3c(=O)n2Cc2ccccc2)CC1 | > 25 µM |  | > 50 µM
CCN1CCN(Cc2nc3ccc([N+](=O)[O-])cc3c(=O)n2C(C)C)CC1 | > 25 µM |  | > 50 µM
CCN1CCN(Cc2nc3ccc(C(=O)O)cc3c(=O)n2-c2ccccc2)CC1 | > 25 µM |  | > 50 µM
CCN1CCN(Cc2nc3ccc([N+](=O)[O-])cc3c(=O)[nH]2)CC1 | > 25 µM |  | > 50 µM
CCN1CCN(Cc2nc3ccc(-c4ccccn4)cc3c(=O)n2-c2ccccc2)CC1 | > 25 µM |  | > 50 µM
